Calls of active or inactive are those of the source.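 The calls were made as follows, unless noted: active = viability loss from added drug above about 55%, and viability with drug at most 40%, in both replicates (limit read from the data, passing the limit was not always enough); inconclusive = both conditions met in only one replicate; inactive = neither replicate meets both conditions.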
Key:
[1] = Her2 expression decrease, cell viability multiplex – SKBR3 breast tumor cells, AlphaScreen, ATP viability, primary screen (AID 461;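 active = Her2 level under about 52% in both replicate screens, with viability over 70% of control, limit read from the data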;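 as to Her2 level: lower value means less Her2 protein in the cells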;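 as to viability: percent of carrier control wells set as 100% viability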); conditions: SKBR3 Her2 protein level, 18-24 h, measured here: SKBR3 viability, ATP luminescence, at 10 µM
[2] = molecular target: Receptor tyrosine-protein kinase erbB-2 (Homo sapiens) (UniProt P04626); assay: as above; conditions: 18-24 h, at 10 µM, stronger effect = lower value
Receptor tyrosine-protein kinase erbB-2 (Homo sapiens), sequence (P04626 whole entry, looked up): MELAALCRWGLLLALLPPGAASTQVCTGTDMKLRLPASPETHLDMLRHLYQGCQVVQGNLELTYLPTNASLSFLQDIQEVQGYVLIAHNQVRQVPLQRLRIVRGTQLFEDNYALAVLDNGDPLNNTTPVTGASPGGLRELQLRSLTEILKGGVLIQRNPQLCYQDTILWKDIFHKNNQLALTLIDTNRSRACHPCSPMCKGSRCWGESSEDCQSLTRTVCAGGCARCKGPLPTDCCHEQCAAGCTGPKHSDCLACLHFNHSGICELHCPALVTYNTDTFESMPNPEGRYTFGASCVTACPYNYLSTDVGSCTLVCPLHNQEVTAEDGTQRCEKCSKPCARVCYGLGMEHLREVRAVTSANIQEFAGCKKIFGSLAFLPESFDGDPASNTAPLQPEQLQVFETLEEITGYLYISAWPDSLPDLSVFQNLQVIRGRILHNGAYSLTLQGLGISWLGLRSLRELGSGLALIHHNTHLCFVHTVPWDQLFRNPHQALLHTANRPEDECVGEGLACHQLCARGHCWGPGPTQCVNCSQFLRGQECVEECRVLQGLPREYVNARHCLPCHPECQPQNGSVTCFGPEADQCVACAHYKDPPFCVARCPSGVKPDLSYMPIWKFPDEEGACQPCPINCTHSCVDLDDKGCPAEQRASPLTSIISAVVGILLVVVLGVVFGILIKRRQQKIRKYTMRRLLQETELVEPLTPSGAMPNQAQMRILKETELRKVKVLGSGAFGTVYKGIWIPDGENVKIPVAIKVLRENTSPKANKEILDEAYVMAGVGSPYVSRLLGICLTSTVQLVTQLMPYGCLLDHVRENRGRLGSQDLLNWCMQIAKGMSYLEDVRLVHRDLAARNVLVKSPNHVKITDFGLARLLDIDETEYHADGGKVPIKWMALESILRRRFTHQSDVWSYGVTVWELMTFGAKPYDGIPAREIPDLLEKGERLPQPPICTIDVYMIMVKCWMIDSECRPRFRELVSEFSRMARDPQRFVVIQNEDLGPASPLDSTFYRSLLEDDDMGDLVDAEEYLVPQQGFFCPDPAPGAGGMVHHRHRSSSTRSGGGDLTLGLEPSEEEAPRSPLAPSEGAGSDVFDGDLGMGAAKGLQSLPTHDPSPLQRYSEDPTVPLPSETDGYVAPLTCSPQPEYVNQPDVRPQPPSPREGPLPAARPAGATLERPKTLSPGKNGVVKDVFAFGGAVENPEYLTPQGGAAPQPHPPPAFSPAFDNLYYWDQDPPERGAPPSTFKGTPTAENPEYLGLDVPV

[3] = reduced viability of SK-BR-3 breast cancer cells – cell-based, 24 h, human, pilot screen (AID 572;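 active = viability at or below 10% of carrier control in both of two separate runs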;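 also: compound exposure lasted between 18 and 24 h rather than exactly 24 h; 100% = carrier-treated control wells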); conditions: SK-BR-3 viability, CellTiter-Glo luminescence, at 10 µM, stronger effect = lower value
[4] = HUVEC growth inhibition – cell-based, human, primary screen (AID 575;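 active = viability at or below 30% in both replicate assays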;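 also: 100% = median of untreated cell wells with 0.1% DMSO on each plate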); conditions: HUVEC proliferation, CellTiter-Glo luminescence, 72 h; at 10 µM; stronger effect = lower value
Summary of the method: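 System – primary HUVEC, no more than 12 passages · Medium – Low-serum (2% FBS) EBM, supplemented · Times – 72 h exposure, 37 °C, 5% CO2, 30 min RT equilibration · Measured by – luminescent ATP assay · Read-out – % viability relative to median vehicle-well signal on each plate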

[5] = H69AR cell proliferation blockers – human, duplicate replicates, primary screen (AID 580;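 active = viability at or under a set limit in both replicates, limit being median viability minus 3 SD, cut at about 48% in these data, passing the limit was not always enough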;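 also: 100% = mean luminescence of untreated wells and 0% = no signal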); conditions: H69AR lung tumor cells viability, ATP luminescence, 72 h; at 10 µM; stronger effect = lower value
[6] = MRP1 drug-resistance reversers in H69AR cells – cell-based, doxorubicin co-treatment, pilot screen (AID 601); conditions: CellTiter-Glo, 72 h, at 10 µM; for differential viability (reversal): stronger effect = higher value
[7] = yeast transport mutant growth inhibition pilot in 384-well plates, post-Golgi transport modulator project (AID 636; in the data active = inhibition above about 31%); conditions: absorbance 615 nm, about 18 h, stronger effect = higher value
[8] = growth suppression of yeast trafficking mutant, preliminary HTS, modulators of trafficking downstream of Golgi apparatus project, 1536-format plate, OD 615 nm (AID 637; in the data active = inhibition above about 30%); conditions: yeast transport mutant growth, absorbance 615 nm, 18 h; stronger effect = higher value
[9] = H69AR cells + 2 uM doxorubicin, measured here: viability with 2 uM doxorubicin, stronger effect = lower value
[10] = H69AR cells, compound alone cytotoxicity

Row | Compound | viability [1] [%] | Her2 level [2] | viability [3] | viability [4] | viability [5] | differential viability (reversal) ([6]; H69AR cells + 2 uM doxorubicin) | viability [6, 9] [%] | viability [6, 10] [%] | inhibition [7] | inhibition [8]
1 | CCOc1ccc(CN2C(=O)c3ccccc3C2C(=O)NCc2cccnc2)cc1 (stereo not given) | 96 | 96.5% (inactive) | 96% (inactive) | 86.6% (inactive) | 98.8% (inactive) | 1.78% (inactive) | 97 | 98.8 | -0.91% (inactive) | -3.02% (inactive)
2 | CC(C)COC(=O)C1[C@H]2C(=O)N(Cc3cccs3)C[C@]23C=C[C@H]1O3 (stereo not given in full) | 102 | 109% (inactive) | 102% (inactive) | 110% (inactive) | 91.1% (inactive) | 1.3% (inactive) | 89.8 | 91.1 | -4.29% (inactive) | -2.33% (inactive)
3 | COc1ccc(-n2c(SCC(=O)c3c(N)n(C)c(=O)n(C)c3=O)nc3ccccc32)cc1 | 105 | 71.5% (inactive) | 105% (inactive) | 90% (inactive) | 98.5% (inactive) | 12.6% (inactive) | 86 | 98.5 | -4.73% (inactive) | 1.9% (inactive)
4 | CN(Cc1ccccc1)Cc1nc2c(c(=O)n(C)c(=O)n2C)n1Cc1ccc(Cl)cc1 | 67.5 | 102% (inactive) | 67.5% (inactive) | 84.1% (inactive) | 86% (inactive) | 1.76% (inactive) | 84.2 | 86 | -0.67% (inactive) | 7.05% (inactive)
5 | CS(=O)(=O)N(CC(=O)Nc1ccc2c(c1)OCCO2)Cc1ccccc1 | 93.5 | 92% (inactive) | 93.5% (inactive) | 107% (inactive) | 99.5% (inactive) | 12.3% (inactive) | 87.2 | 99.5 | -4.93% (inactive) | -0.79% (inactive)
6 | Fc1ccccc1-c1nc(NCCCN2CCOCC2)c2ccccc2n1 | 94 | 107% (inactive) | 94% (inactive) | 85.6% (inactive) | 72.2% (inactive) | -7.69% (inactive) | 79.9 | 72.2 | -0.68% (inactive) | 9.21% (inactive)
7 | Cc1nn(-c2ccccc2)c(Cl)c1C(=O)NCC(=O)O | 100 | 96% (inactive) | 100% (inactive) | 105% (inactive) | 113% (inactive) | 1.59% (inactive) | 111 | 113 | -6.45% (inactive) | 0.17% (inactive)
8 | CS(=O)(=O)N1CCCC(C(=O)NCCCN2CCc3ccccc3C2)C1 (stereo not given) | 93 | 102% (inactive) | 93% (inactive) | 102% (inactive) | 95.1% (inactive) | 7.38% (inactive) | 87.8 | 95.1 | -0.91% (inactive) | -8.89% (inactive)
9 | COc1ccc(C)cc1NC(=O)CSc1nnnn1Cc1ccccc1 | 83 | 96.5% (inactive) | 83% (inactive) | 82.1% (inactive) | 96.8% (inactive) | 6% (inactive) | 90.8 | 96.8 | -1.49% (inactive) | -2.62% (inactive)
10 | COc1ccccc1CN1CC(C(=O)N2CCN(c3ccc(F)cc3)CC2)CC1=O (stereo not given) | 92 | 86% (inactive) | 92% (inactive) | 98% (inactive) | 88.8% (inactive) | -3.51% (inactive) | 92.3 | 88.8 | -2.24% (inactive) | 11.5% (inactive)
11 | O=C(NC1CCS(=O)(=O)C1)c1c(NC(=O)C2COc3ccccc3O2)sc2c1CCCC2 (stereo not given) | 67 | 69.5% (inactive) | 67% (inactive) | 45.3% (inactive) | 38.3% (active) | 2.25% (inactive) | 36 | 38.3 | -4.67% (inactive) | -1.61% (inactive)
12 | CN(C1CCS(=O)(=O)C1)S(=O)C12CC3CC(CC(C3)C1)C2 (stereo not given) | 83 | 95.5% (inactive) | 83% (inactive) | 92.8% (inactive) | 99.9% (inactive) | 3.66% (inactive) | 96.3 | 99.9 | -5.75% (inactive) | -5.08% (inactive)
13 | CC1CCN(C(=O)CSc2nc3ccccc3[nH]2)CC1 | 82 | 99.5% (inactive) | 82% (inactive) | 91.8% (inactive) | 109% (inactive) | 14.7% (inactive) | 94.6 | 109 | 0.26% (inactive) | 6% (inactive)
14 | Cc1ccc(C)c(OCC(O)CN2C(C)CCCC2C)c1 (stereo not given) | 70 | 98% (inactive) | 70% (inactive) | 96.2% (inactive) | 83.8% (inactive) | 0.415% (inactive) | 83.4 | 83.8 | -0.53% (inactive) | -0.95% (inactive)
15 | CCCOc1cc(C)c(S(=O)(=O)N2CCN(C)CC2)cc1C | 89 | 99% (inactive) | 89% (inactive) | 104% (inactive) | 95.2% (inactive) | 2.26% (inactive) | 92.9 | 95.2 | -1.58% (inactive) | 5.41% (inactive)
16 | Cc1c(C(=O)N2CCCC2)sc(NC(=O)c2cccs2)c1C#N | 106 | 91.5% (inactive) | 106% (inactive) | 98.1% (inactive) | 89.9% (inactive) | -0.35% (inactive) | 90.2 | 89.9 | -3.6% (inactive) | -5.81% (inactive)

Row | Compound | viability [1] [%] | Her2 level [2] | viability [3] | viability [4] | viability [5] | differential viability (reversal) ([6]; H69AR cells + 2 uM doxorubicin) | viability [6, 9] [%] | viability [6, 10] [%] | inhibition [7] | inhibition [8]
17 | CC(C)=CCCC(C)CN(C)CCc1ccccn1 (stereo not given) | 79 | 97% (inactive) | 79% (inactive) | 101% (inactive) | 98.6% (inactive) | 21.2% (inactive) | 77.3 | 98.6 | -5.19% (inactive) | -3.61% (inactive)
18 | CN(C(=O)CSc1nc2c(c(=O)[nH]1)CCCC2)C1CCCCC1 | 95 | 105% (inactive) | 95% (inactive) | 77.1% (inactive) | 93.3% (inactive) | 1.09% (inactive) | 92.2 | 93.3 | -1.97% (inactive) | -8.89% (inactive)
19 | O=C(c1ccco1)N1CCN(S(=O)(=O)c2ccc(Oc3ccccc3)cc2)CC1 | 82 | 102% (inactive) | 82% (inactive) | 78.6% (inactive) | 90.6% (inactive) | -6.27% (inactive) | 96.8 | 90.6 | -1.35% (inactive) | 5.74% (inactive)
20 | CCN1CCN(C(c2ccc(F)cc2)c2nnnn2Cc2cccs2)CC1 (stereo not given) | 83 | 105% (inactive) | 83% (inactive) | 89.4% (inactive) | 94.9% (inactive) | 8.46% (inactive) | 86.4 | 94.9 | -1.15% (inactive) | -0.17% (inactive)
21 | CCCCCOC(=O)CSc1nnc(-c2cc(OC)c(OC)c(OC)c2)o1 | 84.5 | 69.5% (inactive) | 84.5% (inactive) | 104% (inactive) | 104% (inactive) | 10.6% (inactive) | 93.2 | 104 | -5% (inactive) | -6.5% (inactive)
22 | CCc1nnc(NC(=O)c2ccc(S(=O)(=O)NCC(C)C)cc2)s1 | 92.5 | 89% (inactive) | 92.5% (inactive) | 100% (inactive) | 98.3% (inactive) | 1.11% (inactive) | 97.2 | 98.3 | -5.95% (inactive) | 0.16% (inactive)
23 | CCOC(=O)c1[nH]c(C)c(C(=O)NCC2CCCO2)c1C (stereo not given) | 99 | 92% (inactive) | 99% (inactive) | 108% (inactive) | 101% (inactive) | 9.65% (inactive) | 91.3 | 101 | -2.47% (inactive) | -0.32% (inactive)
24 | COc1ccc(OC)c(NC(=O)CS(=O)(=O)Cc2nc(-c3ccccc3C)oc2C)c1 | 97.5 | 97.5% (inactive) | 97.5% (inactive) | 66.1% (inactive) | 94.4% (inactive) | -2.23% (inactive) | 96.6 | 94.4 | -2.8% (inactive) | 6.83% (inactive)
25 | CCN(CCCNC(=O)c1cn(CC)c2ccc(S(=O)(=O)N(C)C)cc2c1=O)c1cccc(C)c1 | 98 | 74.5% (inactive) | 98% (inactive) | 61.6% (inactive) | 80% (inactive) | 60.4% (active) | 19.6 | 80 | -2.8% (inactive) | 4.26% (inactive)
26 | CCOC(=O)c1cc2sccc2n1CC(=O)Nc1ccc(OC)cc1OC | 90 | 86.5% (inactive) | 90% (inactive) | 75.4% (inactive) | 82% (inactive) | -7.66% (inactive) | 89.6 | 82 | -1.97% (inactive) | -3.82% (inactive)
27 | CC(NC(=O)Cc1cccs1)c1ccc2c(c1)OCO2 (stereo not given) | 125 | 81.5% (inactive) | 125% (inactive) | 108% (inactive) | 99.9% (inactive) | 13.7% (inactive) | 86.2 | 99.9 | -4.67% (inactive) | -0.66% (inactive)
28 | Cc1cccc(NC(=O)c2cc3n(n2)C(C(F)(F)F)CC(c2ccc4c(c2)OCO4)N3)c1 (stereo not given) | 113 | 68.5% (inactive) | 113% (inactive) | 56.9% (inactive) | 73.9% (inactive) | -6.35% (inactive) | 80.2 | 73.9 | -0.53% (inactive) | 1.61% (inactive)
29 | COc1cccc(NC(=O)CSc2nnc(-c3cccs3)n2C)c1 | 98 | 78.5% (inactive) | 98% (inactive) | 116% (inactive) | 97.5% (inactive) | 12.2% (inactive) | 85.3 | 97.5 | -6.08% (inactive) | -1.67% (inactive)
30 | CCCn1c(=N)n(CC(=O)c2cccs2)c2ccccc21 | 92 | 106% (inactive) | 92% (inactive) | 93.2% (inactive) | 91% (inactive) | -1.29% (inactive) | 92.3 | 91 | -7.33% (inactive) | -4.19% (inactive)
31 | NC(=O)c1cccc(S(=O)(=O)N2CCCCC2)c1 | 99 | 96% (inactive) | 99% (inactive) | 96.9% (inactive) | 106% (inactive) | 9.71% (inactive) | 96.5 | 106 | -7.84% (inactive) | 2.62% (inactive)

Reference: PubChem BioAssay
